In ChEMBL document CHEMBL3286295, “Discovery of HDAC inhibitors with potent activity against multiple malaria parasite life cycle stages” (Eur J Med Chem, 2014):
pIC50: −log10 of the molar value. Active and inactive are the calls of the source. The calls are words filed in the database; no cut-off is given here.

Key:
[1] = Cytotoxicity against erythrocytes (unknown origin); format: cell-based; settings: Erythrocyte
[2] = tested on: Plasmodium falciparum; experiment: Antimalarial activity against asexual blood stage of Plasmodium falciparum 3D7 infected in human serum assessed as [3H]hypoxanthine incorporation incubated for 48 hrs prior to 3H]hypoxanthine addition measured after 24 hrs by liquid scintillation counting analysis; format: functional, organism-based; settings: 3D7, Serum
In short: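 Synchronous ring-stage parasites (0.25% parasitaemia, 2.5% haematocrit) in RPMI 1640 with 10% heat-inactivated human serum, exposed to serially diluted compound for 48 h at 37°C. [3H]-hypoxanthine (0.5 μCi/well) then added for a further 24 h and counted by liquid scintillation. Inhibition is relative to 0.5% DMSO controls. IC50 by log-linear interpolation, mean (±SD) of three independent experiments, each in triplicate wells.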

[3] = tested on: HepG2; experiment: Cytotoxicity against human HepG2 cells after 48 hrs; format: ADME, cell-based; settings: HepG2, 48 h
[4] = Selectivity index, ratio of IC50 for human HepG2 cells to IC50 for asexual blood stage of Plasmodium falciparum 3D7
[5] = tested on: Plasmodium falciparum 3D7; experiment: Inhibition of HDAC in Plasmodium falciparum 3D7 trophozoites assessed as histone H4 hyperacetylation level at 500 nM after 3 hrs by Western blotting analysis relative to control
In short: (§1)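 Synchronous trophozoite-stage 3D7 parasites incubated 3 h with 500 nM compound or 0.05% DMSO vehicle. Vehicle samples taken at 0 and 3 h. Saponin lysis and PBS washing, then 15% SDS-PAGE and immunoblotting. Anti-RAP2 monoclonal used as loading control; infrared fluorescent secondary detection.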

[6] = tested on: Plasmodium berghei; experiment: Antimalarial activity against exo-erythrocytic form of Plasmodium berghei infected in human HepG2 cells after 48 hrs; format: functional, organism-based; settings: HepG2, 48 h
In short: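 HepG2-A16-CD81EGFP cells seeded 20–26 h before infection and given compound 18 h before infection (0.5% final DMSO). Infected with 1×10^3 luciferase-expressing P. berghei sporozoites per well, spun 3 min at 330xg, 37°C, then incubated 48 h at 37°C in 5% CO2. Read by luminescence. IC50 by four-parameter variable-slope nonlinear regression.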

[7] = tested on: Plasmodium falciparum 3D7; experiment: Inhibition of HDAC in Plasmodium falciparum 3D7 trophozoites assessed as histone H3 hyperacetylation level at 500 nM after 3 hrs by Western blotting analysis relative to control; in short: as §1
[8] = Selectivity index, ratio of IC50 for human HepG2 cells to IC50 for exo-erythrocytic form of Plasmodium berghei
[9] = tested on: Plasmodium falciparum; experiment: Inhibition of histone deacetylase in Plasmodium falciparum nuclear lysates at 1 uM by fluorescence assay
In short: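 Nuclear protein lysates prepared from trophozoite-stage P. falciparum with a nuclear extraction kit, tested at 1 μM compound in a fluorometric HDAC assay kit. Percent inhibition vs controls, mean (±SD) of two independent assays, each in duplicate.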

[10] = tested on: Plasmodium falciparum; experiment: Inhibition of Plasmodium falciparum recombinant histone deacetylase1 using HDAC substrate 3 as substrate at 1 uM by fluorescence assay
In short: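 Recombinant PfHDAC1 tested at 1 μM compound in a fluorometric HDAC assay kit with Fluorogenic HDAC substrate 3. Percent inhibition vs controls, mean (±SD) of two independent assays, each in duplicate.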

[11] = tested on: Plasmodium falciparum; experiment: Antimalarial activity against late stage gametocyte stage of Plasmodium falciparum NF54 after 72 hrs; format: functional, organism-based; settings: NF54, 72 h
In short: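 Stage IV gametocytes of NF54-pfs16-GFP, magnetically isolated day 8 post induction, 33,000 per well. Incubated 72 h with compound under 5% CO2/5% O2/80% N2, then overnight with Mitotracker Red CM-H2XRos (0.07 ug/ml). IC50 by sigmoidal variable-slope fit, mean ±SD, two experiments in duplicate.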

[12] = tested on: Plasmodium falciparum; experiment: Antimalarial activity against Plasmodium falciparum infected in human erythrocytes after 72 hrs; format: functional, organism-based
[13] = Cytotoxicity against human mammalian cells after 72 to 96 hrs by MTT assay; format: cell-based
[14] = Selectivity index, ratio of IC50 for human mammalian cells to IC50 for Plasmodium falciparum; format: toxicity; settings: mammalian cells (cell line not named), read-out: Ratio IC50
In short: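 Ratio of HepG2 IC50 to P. falciparum 3D7 IC50. HepG2 toxicity assay: uninfected HepG2-A16-CD81EGFP cells treated as in the liver-stage assay, with medium instead of sporozoites, for 48 h. ATP measured by luminescence vs DMSO-treated cells. IC50 by four-parameter regression.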

[15] = tested on: Plasmodium berghei; experiment: microbe, parasite or virus in culture; format: functional, organism-based; settings: HepG2
[16] = Selectivity index, ratio of IC50 for human HepG2 cells to IC50 for late stage gametocyte stage of Plasmodium falciparum NF54; format: toxicity, cell-based; settings: read-out: Ratio IC50
[17] = tested on: RAW; experiment: Cytotoxicity against mouse RAW cells by MTT assay; format: cell-based
[18] = Selectivity index, ratio of IC50 for mouse RAW cells to IC50 for Plasmodium falciparum; format: toxicity, cell-based; settings: read-out: Ratio IC50

pIC50 [2]	inhibition [5]	pIC50 [6]	inhibition [7]	inhibition [9]	inhibition [10]	pIC50 [11]	Structure (SMILES)	pIC50 [3]	selectivity ratio [4]	selectivity ratio [8]	also measured
6.77	Active	5.67	Active	50.3%	72.1%	–	CCCCOc1ccc(C(=O)NOCCCCCC(=O)NO)cc1	< 4.30	> 294	> 23	–
6.68	–	5.29	–	–	–	–	CCCCCOc1ccc(C(=O)NOCCCCCC(=O)NO)cc1	< 4.30	> 238	> 10	–
6.62	–	6.35	–	–	–	–	CCCOc1cccc(C(=O)NOCCCCCC(=O)NO)c1	5.15	29	16	–
6.46	–	5.10	–	–	–	–	CCCCCCOc1ccc(C(=O)NOCCCCCC(=O)NO)cc1	< 4.30	> 143	> 6	–
6.59	–	5.72	–	–	–	–	O=C(CCCCCONC(=O)c1ccc(C(F)(F)F)cc1)NO	4.89	50	7	–
6.24	–	5.64	–	–	–	5.70	O=C(CCCCCONC(=O)c1ccc(F)cc1)NO	4.99	18	4	–
6.82	Active	5.87	Active	9.3%	62.4%	–	CC(C)Oc1ccc(C(=O)NOCCCCCC(=O)NO)cc1	5.01	65	7	–
6.66	–	5.94	–	–	–	–	Cc1ccc(C(=O)NOCCCCCC(=O)NO)cc1	4.92	55	11	–
7.05	Active	5.73	Active	48.3%	68.6%	< 3.92	CC(C)(C)c1ccc(C(=O)NOCCCCCC(=O)NO)cc1	4.90	139	7	–
6.64	–	5.86	–	–	–	–	CCOc1ccc(C(=O)NOCCCCCC(=O)NO)cc1	5.11	33	6	–
6.68	–	5.28	–	–	–	–	CCCOc1ccc(C(=O)NOCCCCCC(=O)NO)cc1	4.77	80	3	–
6.59	–	5.75	–	–	–	5.28	CCCCc1ccc(C(=O)NOCCCCCC(=O)NO)cc1	4.97	41	6	–

The next lines start with the compound.

Structure (SMILES)	pIC50 [2]	inhibition [5]	pIC50 [6]	inhibition [7]	inhibition [9]	inhibition [10]	pIC50 [11]	pIC50 [3]	selectivity ratio [4]	selectivity ratio [8]	also measured
O=C(/C=C/c1ccccc1)N[C@@H](CCCCCC(=O)NO)C(=O)Nc1cccc2cccnc12	–	–	–	–	–	–	–	–	–	–	pIC50 [1]: 5.91
O=C(CCCCCONC(=O)c1ccco1)NO	6.21	–	5.95	–	–	–	6.00	5.10	13	7	–
O=C1C(O)=C([C@H]2CC[C@H](c3ccc(Cl)cc3)CC2)C(=O)c2ccccc21 [ATOVAQUONE]	–	–	9.80	–	–	–	–	–	–	> 64100	–
CC(C)c1ccc(C(=O)NOCCCCCC(=O)NO)cc1	6.92	Active	5.87	Active	72.9%	67.2%	–	5.06	73	7	–
CCCCc1nc2cc(/C=C/C(=O)NO)ccc2n1CCN(CC)CC [PRACINOSTAT]	–	–	–	–	–	–	–	–	–	–	pIC50 [12]: 7.10; pIC50 [13]: < 6.10; selectivity ratio [14]: > 4; pIC50 [15]: 6.82
O=C(CCCCCCC(=O)Nc1ccccc1)NO [VORINOSTAT]	–	–	–	–	–	–	–	–	–	–	pIC50 [1]: < 5.66
O=C(CCCCCONC(=O)c1ccccc1F)NO	6.14	–	5.90	–	–	–	< 3.92	5.04	12	7	–
O=C(CCCCCONC(=O)c1ccc(-c2ccccc2)cc1)NO	6.80	Active	5.74	Active	89.3%	64.2%	6.30	4.99	64	6	selectivity ratio [16]: 20
COc1ccc2nc3cc(Cl)ccc3c(Nc3cc(CN4CCCC4)c(O)c(CN4CCCC4)c3)c2n1 [PYRONARIDINE]	–	–	–	–	–	–	5.57	–	–	–	–
Cc1cccc(C(=O)NOCCCCCC(=O)NO)c1	6.72	Active	6.18	Active	73.9%	75.5%	6.37	5.33	25	7	selectivity ratio [16]: 11
Cc1ccc(C(=O)NOCCCCCC(=O)NO)cc1C	6.92	Active	6.51	Active	93.3%	82.6%	6.60	5.49	27	10	selectivity ratio [16]: 13
Cc1ccccc1C(=O)NOCCCCCC(=O)NO	5.95	–	5.60	–	–	–	–	4.89	11	5	–
Nc1cccc(-c2csc(NC(=O)CCCCCCC(=O)NO)n2)c1	–	–	–	–	–	–	–	–	–	–	pIC50 [17]: 6.22; selectivity ratio [18]: 333
Cc1cc(C)cc(C(=O)NOCCCCCC(=O)NO)c1	7.00	Active	6.80	Active	58.6%	73.8%	6.48	5.90	13	8	selectivity ratio [16]: 4
CC(/C=C/C(=O)NO)=C\[C@@H](C)C(=O)c1ccc(N(C)C)cc1 [TRICHOSTATIN]	–	Active	–	Active	78.1%	93.3%	–	–	–	–	pIC50 [1]: 6.70
CCCOc1ccccc1C(=O)NOCCCCCC(=O)NO	6.62	–	6.32	–	–	–	–	5.09	34	17	–
CCN(CC)CCCC(C)Nc1ccnc2cc(Cl)ccc12 (stereo not drawn) [CHLOROQUINE]	–	–	< 5.00	–	–	–	–	< 5.00	–	–	–
